# Assay results collected from several papers.
# Lines come from different studies, so protocols differ.
SMILES,tested on,assay,setting,measurement,result
COc1cc(C=Nc2ccc(C)cc2Cl)ccc1O,Escherichia coli,"microbial growth, disc diffusion","2000 µg/mL, 24 h",inhibition zone,14.8 mm
Cc1c(C(=O)O)ccc2c3n(nc12)[C@@H]1[C@H](C3)N(CC2CC2)[C@@]2(C(=O)Nc3cc(Cl)ccc32)[C@H]1c1cccc(Cl)c1F,human Fibroblast,"cell growth or viability, ATP luminescence",72 h,GI50,5 nM
CC(O)CSc1nnc(-c2ccccc2)n1-c1ccccc1 (stereo not shown),Staphylococcus aureus,"microbial growth, disc diffusion",25 µg/disc,inhibition zone,10 mm
COc1cc2ncnc(N(C)c3ccc4c(c3)/C(=C/c3cccc(Cl)c3)C(=O)N4C)c2cc1OC,BEAS-2B,"cell growth or viability, MTT",,IC50,10.1 µM
CC(O)CSc1nnc(-c2cc3ccccc3o2)n1-c1ccccc1 (stereo not shown),Escherichia coli,"microbial growth, disc diffusion",25 µg/disc,inhibition zone,10.3 mm
CN(C)[C@@H]1C(O)=C(C(N)=O)C(=O)[C@@]2(O)C(O)=C3C(=O)c4c(O)cccc4[C@@](C)(O)[C@H]3C[C@@H]12,Escherichia coli,"microbial growth, disc diffusion","100 µg/mL, 24 h",inhibition zone,0 mm
CC(C)c1ccccc1[C@@H]1CCCN1C1CC2(CCN(c3ccc(C(=O)NS(=O)(=O)c4ccc(NC[C@H]5CC[C@](C)(O)CC5)c([N+](=O)[O-])c4)c(Oc4cnc5[nH]ccc5c4)c3)CC2)C1,MV4-11,"cell growth or viability, ATP luminescence",48 h,IC50,0.0012 µM
Cc1nc(Nc2ccc3c(c2)/C(=C/c2ccccc2C)C(=O)N3C)c2ccccc2n1,BEAS-2B,"cell growth or viability, MTT",,IC50,15.5 µM
CC1(C)CCC(CN2CCN(c3ccc(C(=O)NS(=O)(=O)c4ccc(NCC5CCOCC5)c([N+](=O)[O-])c4)c(Oc4cnc5[nH]ccc5c4)c3)CC2)=C(c2ccc(Cl)cc2)C1,KMS-12-PE,"cell growth or viability, ATP luminescence",48 h,IC50,0.013 µM
C=CC(=O)NC1CCN(c2ncc3ncnc(Nc4ccc(Oc5ccc6c(c5)ncn6C)c(C)c4)c3n2)CC1,IM95,cell growth or viability,,EC50,54.1 nM
